Key:
Assay type in all cases: cell-based
[1] = tested on: HEK293; assay: Selectivity ratio of Ki for human cloned dopamine D2L receptor H6.55A mutant to Ki for wild type human cloned dopamine D2L receptor expressed in HEK293 cells
How it was run: (§1)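 Wild-type or mutant receptor cDNA transiently transfected into HEK-293 cells, which were grown in MEM with 10% FBS at 37 °C and 5% CO2 and harvested 48 h after transfection. Membranes were homogenised and pelleted at 50000g. Competition against [3H]spiperone (0.1-0.7 nM final) used 20-200 μg/mL protein. Ki was derived from EC50, 2-18 independent experiments in triplicate. Ratios are mutant Ki over wild-type Ki.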

[2] = Displacement of [3H]spiperone from human cloned dopamine D2L receptor H6.55A mutant expressed in HEK293 cells
How it was run: (§2)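 Wild-type or mutant receptor cDNA transiently transfected into HEK-293 cells (CaHPO4 or TransIT-293), grown in MEM with 10% FBS at 37 °C, 5% CO2, harvested 48 h post-transfection. Membranes prepared by homogenization and spin at 50000g.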

[3] = molecular target: D(3) dopamine receptor (Homo sapiens, UniProt P35462, V87F); assay: Displacement of [3H]spiperone from human cloned dopamine D3 receptor V2.61F mutant expressed in HEK293 cells
[4] = tested on: HEK293; assay: Selectivity ratio of Ki for human cloned dopamine D3 receptor D3.32E mutant to Ki for wild type human cloned dopamine D3 receptor expressed in HEK293 cells; how it was run: as §1
[5] = tested on: HEK293; assay: Selectivity ratio of Ki for human cloned dopamine D3 receptor V2.61F mutant to Ki for wild type human cloned dopamine D3 receptor expressed in HEK293 cells; how it was run: as §1
[6] = tested on: CHO; assay: Selectivity ratio of Ki for human cloned dopamine D2L receptor to Ki for human cloned dopamine D3 receptor expressed in CHO cells
[7] = molecular target: D(3) dopamine receptor (Homo sapiens, UniProt P35462, F106L/V107M/V87F); assay: Displacement of [3H]spiperone from human cloned dopamine D3 receptor V2.61F/FV3.28,3.29LM mutant expressed in HEK293 cells
[8] = tested on: HEK293; assay: Selectivity ratio of Ki for human cloned dopamine D3 receptor H6.55A mutant to Ki for wild type human cloned dopamine D3 receptor expressed in HEK293 cells; how it was run: as §1
[9] = tested on: HEK293; assay: Selectivity ratio of Ki for human cloned dopamine D3 receptor V180E/S182I mutant to Ki for wild type human cloned dopamine D3 receptor expressed in HEK293 cells; how it was run: as §1
[10] = molecular target: D(2) dopamine receptor (Homo sapiens, UniProt P14416, E181V/I183S); assay: Displacement of [3H]spiperone from human cloned dopamine D2L receptor E181V/I183S mutant expressed in HEK293 cells; how it was run: as §1
[11] = tested on: HEK293; assay: Selectivity ratio of Ki for human cloned dopamine D2L receptor V2.61F mutant to Ki for wild type human cloned dopamine D2L receptor expressed in HEK293 cells; how it was run: as §1
[12] = tested on: HEK293; assay: Selectivity ratio of Ki for human cloned dopamine D3 receptor L2.64F mutant to Ki for wild type human cloned dopamine D3 receptor expressed in HEK293 cells; how it was run: as §1
[13] = tested on: HEK293; assay: Selectivity ratio of Ki for human cloned dopamine D2L receptor V2.61F/FV3.28,3.29LM mutant to Ki for wild type human cloned dopamine D2L receptor expressed in HEK293 cells; how it was run: as §1
[14] = Displacement of [3H]spiperone from human cloned dopamine D2L receptor FV3.28,3.29LM mutant expressed in HEK293 cells; how it was run: as §2
[15] = Displacement of [3H]spiperone from human cloned dopamine D2L receptor V2.61F mutant expressed in HEK293 cells; how it was run: as §2
[16] = molecular target: D(3) dopamine receptor (Homo sapiens, UniProt P35462, S182I/V180E); assay: Displacement of [3H]spiperone from human cloned dopamine D3 receptor V180E/S182I mutant expressed in HEK293 cells
[17] = molecular target: D(3) dopamine receptor (Homo sapiens, UniProt P35462, H349A); assay: Displacement of [3H]spiperone from human cloned dopamine D3 receptor H6.55A mutant expressed in HEK293 cells
[18] = molecular target: D(3) dopamine receptor (Homo sapiens, UniProt P35462, D110E); assay: Displacement of [3H]spiperone from human cloned dopamine D3 receptor D3.32E mutant expressed in HEK293 cells
[19] = tested on: HEK293; assay: Selectivity ratio of Ki for human cloned dopamine D2L receptor FV3.28,3.29LM mutant to Ki for wild type human cloned dopamine D2L receptor expressed in HEK293 cells; how it was run: as §1
[20] = tested on: HEK293; assay: Selectivity ratio of Ki for human cloned dopamine D2L receptor E181V/I183S mutant to Ki for wild type human cloned dopamine D2L receptor expressed in HEK293 cells; how it was run: as §1
[21] = Displacement of [3H]spiperone from human cloned dopamine D2L receptor V2.61F/FV3.28,3.29LM mutant expressed in HEK293 cells; how it was run: as §2
[22] = Displacement of [3H]spiperone from human cloned dopamine D2L receptor D3.32E mutant expressed in HEK293 cells; how it was run: as §2
[23] = molecular target: T1, D(4) dopamine receptor (Homo sapiens, UniProt P21917); assay: Displacement of [3H]spiperone from wild type human cloned dopamine D4 receptor expressed in HEK293 cells
T1 sequence (P21917 whole entry): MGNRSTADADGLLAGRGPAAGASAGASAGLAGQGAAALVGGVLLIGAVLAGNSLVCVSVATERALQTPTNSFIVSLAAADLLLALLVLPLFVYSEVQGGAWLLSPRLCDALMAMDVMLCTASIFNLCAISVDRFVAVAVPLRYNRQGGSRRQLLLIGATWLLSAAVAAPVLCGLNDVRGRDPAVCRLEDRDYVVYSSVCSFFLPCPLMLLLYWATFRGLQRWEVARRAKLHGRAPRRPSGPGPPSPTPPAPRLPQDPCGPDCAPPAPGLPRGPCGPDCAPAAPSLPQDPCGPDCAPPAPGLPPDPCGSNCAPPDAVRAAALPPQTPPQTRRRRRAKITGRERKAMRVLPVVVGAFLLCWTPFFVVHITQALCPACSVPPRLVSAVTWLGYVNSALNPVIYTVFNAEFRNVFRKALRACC

[24] = molecular target: T2, D(3) dopamine receptor (Homo sapiens, UniProt P35462); assay: Displacement of [3H]spiperone from wild type human cloned dopamine D3 receptor expressed in HEK293 cells
[25] = molecular target: T3, D(2) dopamine receptor (Homo sapiens, UniProt P14416); assay: Displacement of [3H]spiperone from wild type human cloned dopamine D2L receptor expressed in HEK293 cells
[26] = molecular target: T2, D(3) dopamine receptor; assay: Displacement of [3H]spiperone from human cloned dopamine D3 receptor FV3.28,3.29LM mutant expressed in HEK293 cells
[27] = Displacement of [3H]spiperone from human cloned dopamine D2L receptor H6.55F mutant expressed in HEK293 cells; how it was run: as §2
[28] = tested on: HEK293; assay: Selectivity ratio of Ki for human cloned dopamine D2L receptor D3.32E mutant to Ki for wild type human cloned dopamine D2L receptor expressed in HEK293 cells; how it was run: as §1
[29] = molecular target: T2, D(3) dopamine receptor; assay: Displacement of [3H]spiperone from human cloned dopamine D3 receptor L2.64F mutant expressed in HEK293 cells
[30] = Displacement of [3H]spiperone from human cloned dopamine D2L receptor L2.64F mutant expressed in HEK293 cells; how it was run: as §2
[31] = tested on: HEK293; assay: Selectivity ratio of Ki for human cloned dopamine D2L receptor L2.64F mutant to Ki for wild type human cloned dopamine D2L receptor expressed in HEK293 cells; how it was run: as §1
[32] = tested on: HEK293; assay: Selectivity ratio of Ki for human cloned dopamine D3 receptor V2.61F/FV3.28,3.29LM mutant to Ki for wild type human cloned dopamine D3 receptor expressed in HEK293 cells; how it was run: as §1
[33] = tested on: HEK293; assay: Selectivity ratio of Ki for human cloned dopamine D2L receptor H6.55F mutant to Ki for wild type human cloned dopamine D2L receptor expressed in HEK293 cells; how it was run: as §1
[34] = tested on: CHO; assay: Selectivity ratio of Ki for human cloned dopamine D2L receptor to Ki for human cloned dopamine D4 receptor expressed in CHO cells
[35] = tested on: HEK293; assay: Selectivity ratio of Ki for human cloned dopamine D3 receptor FV3.28,3.29LM mutant to Ki for wild type human cloned dopamine D3 receptor expressed in HEK293 cells; how it was run: as §1
[36] = molecular target: T1, D(4) dopamine receptor; assay: Displacement of [3H]spiperone from human cloned dopamine D4 receptor expressed in CHO cells
How it was run: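 Membranes from CHO cells stably expressing human D4 (Bmax 700-1800 fmol/mg). Curves fit by nonlinear regression, sigmoid model giving IC50 and slope; Ki ± SEM from 2-9 experiments in triplicate.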

[37] = molecular target: T3, D(2) dopamine receptor; assay: Displacement of [3H]spiperone from human cloned dopamine D2L receptor expressed in CHO cells
[38] = molecular target: T2, D(3) dopamine receptor; assay: Displacement of [3H]spiperone from human cloned dopamine D3 receptor expressed in CHO cells

T3 sequence (P14416 whole entry): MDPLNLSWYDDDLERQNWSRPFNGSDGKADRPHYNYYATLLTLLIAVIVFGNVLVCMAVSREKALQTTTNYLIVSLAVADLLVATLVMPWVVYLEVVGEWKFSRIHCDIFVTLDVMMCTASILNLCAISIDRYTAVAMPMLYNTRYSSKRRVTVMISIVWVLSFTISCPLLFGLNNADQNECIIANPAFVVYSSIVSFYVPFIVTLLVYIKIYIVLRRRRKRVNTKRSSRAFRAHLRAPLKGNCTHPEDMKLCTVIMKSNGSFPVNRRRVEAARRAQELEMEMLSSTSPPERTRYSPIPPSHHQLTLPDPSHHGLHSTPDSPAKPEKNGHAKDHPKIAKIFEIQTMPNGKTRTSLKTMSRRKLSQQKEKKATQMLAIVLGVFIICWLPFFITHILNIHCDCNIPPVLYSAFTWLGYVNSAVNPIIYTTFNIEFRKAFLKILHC
D(3) dopamine receptor (Homo sapiens, UniProt P35462, V87F), sequence (P35462 as listed by the source V87F): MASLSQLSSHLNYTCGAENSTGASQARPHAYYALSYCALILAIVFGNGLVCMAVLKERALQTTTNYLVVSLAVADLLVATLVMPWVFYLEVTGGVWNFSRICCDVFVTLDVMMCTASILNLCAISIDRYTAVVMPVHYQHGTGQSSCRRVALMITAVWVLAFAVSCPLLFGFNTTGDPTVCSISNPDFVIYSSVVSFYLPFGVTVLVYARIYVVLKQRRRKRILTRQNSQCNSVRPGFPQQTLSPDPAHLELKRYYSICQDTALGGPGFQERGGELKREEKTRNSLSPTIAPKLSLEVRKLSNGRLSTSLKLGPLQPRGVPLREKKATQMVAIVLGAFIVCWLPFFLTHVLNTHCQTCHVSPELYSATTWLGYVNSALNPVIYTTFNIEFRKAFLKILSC
T2 sequence (P35462 whole entry): as the sequence (P35462 as listed by the source V87F) above, with S9G, F87V counted along it
D(3) dopamine receptor (Homo sapiens, UniProt P35462, F106L/V107M/V87F), sequence (P35462 as listed by the source V87F/F106L/V107M): as the sequence (P35462 as listed by the source V87F) above, with F106L, V107M counted along it
D(2) dopamine receptor (Homo sapiens, UniProt P14416, E181V/I183S), sequence (P14416 whole entry E181V/I183S): as the sequence (P14416 whole entry) above, with E181V, I183S counted along it
D(3) dopamine receptor (Homo sapiens, UniProt P35462, D110E), sequence (P35462 as listed by the source D110E): as the sequence (P35462 as listed by the source V87F) above, with F87V, D110E counted along it
D(3) dopamine receptor (Homo sapiens, UniProt P35462, S182I/V180E), sequence (P35462 as listed by the source V180E/S182I): as the sequence (P35462 as listed by the source V87F) above, with F87V, V180E, S182I counted along it
D(3) dopamine receptor (Homo sapiens, UniProt P35462, H349A), sequence (P35462 as listed by the source H349A): as the sequence (P35462 as listed by the source V87F) above, with F87V, H349A counted along it

Ki [3] | Ki [7] | Ki [24] | Ki [25] | Ki [26] | Compound | Ratio Ki [1] | Ki [2] | Ratio Ki [4] | Ratio Ki [5] | Ratio Ki [6] | Ratio Ki [8] | Ratio Ki [11] | Ratio Ki [13] | Ki [14] | Ki [15] | Ratio Ki [19] | Ki [21] | Ratio Ki [32] | Ratio Ki [34] | Ratio Ki [35] | further results
9200 nM | 76 nM | 8300 nM | 2300 nM | 730 nM | Clc1ccc(N2CCN(Cc3cc4ccccn4n3)CC2)cc1 | 0.14 | 320 nM | 1.4 | 1.1 | 0.64 | 0.005 | 0.53 | 0.03 | 300 nM | 1200 nM | 0.13 | 66 nM | 0.009 | 1500 | 0.09 | Ratio Ki [9]: 0.31; Ki [10]: 47000 nM; Ratio Ki [12]: 0.19; Ki [16]: 2500 nM; Ki [17]: 46 nM; Ki [18]: 12000 nM; Ratio Ki [20]: 19; Ki [22]: 5100 nM; Ki [23]: 6.8 nM; Ki [27]: 1600 nM; Ratio Ki [28]: 2.2; Ki [29]: 1600 nM; Ki [30]: 2000 nM; Ratio Ki [31]: 0.89; Ratio Ki [33]: 0.7
1900 nM | 1100 nM | 220 nM | 220 nM | 530 nM | Clc1ccc(N2CCN(CCCCCc3cc4ccccn4n3)CC2)cc1 | 0.74 | 170 nM | – | 8.8 | 0.43 | – | 3.3 | 2.1 | 1100 nM | 740 nM | 4.9 | 470 nM | 5.1 | 3.5 | 2.4 | Ki [36]: 46 nM; Ki [37]: 160 nM; Ki [38]: 370 nM
2300 nM | 51 nM | 770 nM | 350 nM | 44 nM | COc1ccccc1N1CCN(Cc2cc3ccccn3n2)CC1 | 0.18 | 63 nM | 0.9 | 3 | 0.23 | 0.08 | 0.27 | 0.15 | 46 nM | 94 nM | 0.13 | 54 nM | 0.07 | 230 | 0.06 | Ki [36]: 1.2 nM; Ratio Ki [9]: 0.44; Ki [10]: 3600 nM; Ratio Ki [12]: 0.9; Ki [16]: 340 nM; Ki [17]: 61 nM; Ki [18]: 680 nM; Ratio Ki [20]: 10.5; Ki [22]: 1500 nM; Ki [23]: 2.3 nM; Ki [27]: 590 nM; Ratio Ki [28]: 4.4; Ki [37]: 280 nM; Ki [29]: 720 nM; Ki [30]: 610 nM; Ratio Ki [31]: 1.8; Ki [38]: 1200 nM; Ratio Ki [33]: 1.2
